D1 allo mod: D1 dopamine receptor (human) allosteric modulation; P21728; HEK293 D1, CRE-luciferase, dopamine EC30 potentiation; actives deviate in either direction; B-score at 10 µM; hit rate 5.9% among 58,000;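 active = luminescence count or its row- and column-corrected plate score outside the 99.7% band of the plate's sample wells, on either side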
AP complement: alternative pathway complement inhibition, orthogonal assay | Human serum alternative complement pathway, LPS-coated ELISA, C3 deposition; tested in compound mixtures | inhibition, % at 5 µM | hit rate 0.08% among 62,000 | AID 1235;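 active = inhibition above 30% in each of the two pooled mixtures holding the compound, so the lower value exceeds 30%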
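Assay system: Human serum alternative complement pathway, C3 deposition on LPS-coated wells | Incubation: 1 h serum-compound exposure at 37 °C | Doses: 5 µM per compound in ten-compound mixtures | Read-out: Percent inhibition | Technique: ELISA with HRP anti-human C3 antibody, TMB substrate, absorbance 450 nm | Replication: Two pool placements per compound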
Ec RNAP inh: blocks E. coli RNA polymerase transcription; P0A8V2; fluorescence transcription assay; inhibition, %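 (tested at 10 µM)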; hit rate 0.2% among 62,000; in the data active = inhibition above about 20%
hDAT+cocaine: human DAT dopamine uptake with cocaine, either direction. hit rate 1.3% among 110,000. AID 449768. Q01959. B-score at 10 µM. LLC-PK1 hDAT cells, [14C]-dopamine uptake with cocaine IC80; actives deviate in either direction;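 active = Z score or B-score, a plate-position-corrected score, falls beyond the plate's 99.7% confidence bounds, in either direction; inactive = both scores lie inside the 99.7% bounds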
HEK293 NFkB inh: inhibitors of the PMA/ionomycin-induced NF-kB reporter in HEK293 cells; hit rate 0.21% among 62,000; AID 465; inhibition, % at 3 µM; HEK-293 NF-kB luciferase reporter, luminescence;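 active = inhibition above the mean of all tested compounds plus 3 SD, cut at about 40% in these data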
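Material: HEK-293 cells with stable firefly luciferase reporter driven by four HIV NF-kB elements / Also added: PMA plus ionomycin mix as NF-kB-activating stimulus / Compound dosing: 3 µM once, 0.30% DMSO / Times: 1 h pretreatment, 16 h stimulation, 37 °C / Signal: luminescence / Evaluation: per-plate % inhibition versus controls / Benchmarks: DMSO and 10 µM reference inhibitor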
Each line names hits and unclear results; the compound was inactive in the other large screens. Shown is part of a subset that was picked to be rich in hits.

CC(C)(C)NC(=O)COc1ccc(CNCc2cccs2)cc1	none (no result: D1 allo mod, AP complement, Ec RNAP inh, HEK293 NFkB inh)
O=C(OCc1cc(=O)n2c(n1)sc1ccccc12)c1ccc2c(=O)n3c(nc2c1)CCC3	D1 allo mod 4.22
CCn1c(=N)n(CC(O)c2ccccc2)c2ccccc21 (stereo unspecified)	none (no result: D1 allo mod, AP complement, Ec RNAP inh, HEK293 NFkB inh)
O=C(NCc1ccc(Cl)cc1)c1cnccn1	hDAT+cocaine -2.8 (no result: D1 allo mod, AP complement, Ec RNAP inh, HEK293 NFkB inh)
CCCNC(=O)c1onc(CSc2ccc(Cl)cc2)c1C(=O)NCCC(C)C	none (no result: D1 allo mod, AP complement, Ec RNAP inh, HEK293 NFkB inh)
c1cc(-c2cc3cc(N4CCOCC4)ccc3o2)cs1	none (no result: D1 allo mod, AP complement, Ec RNAP inh, HEK293 NFkB inh)
Cc1ccc(-c2nnn(CC(=O)N(CC3CCCO3)C(C(=O)NC3CCCC3)c3ccc(F)cc3)n2)o1 (stereo unspecified)	none (no result: D1 allo mod, AP complement, Ec RNAP inh, HEK293 NFkB inh)
COc1ccc(N(CC(=O)N2CCc3ccccc3C2)S(=O)(=O)c2c(C)nn(C)c2C)cc1	none (no result: D1 allo mod)
COc1ccccc1N1CCN(CC(=O)Nc2cc(C)nn2-c2nc(C)cc(C)n2)CC1	D1 allo mod 4.8 (no result: hDAT+cocaine)
CC(C)(C)CN1C(N)=NC[C@@H]1Cc1ccc(O)cc1	hDAT+cocaine -3.8 (no result: D1 allo mod, AP complement, Ec RNAP inh, HEK293 NFkB inh)
CC(=O)c1ccc(-c2nc3c4ccccc4ccn3c2C(C)=O)o1	HEK293 NFkB inh 88.7 (no result: hDAT+cocaine)
CCC(C)(C)NC(=O)C(c1ccco1)N(C(=O)CNC(=O)c1cccs1)c1cccnc1 (stereo unspecified)	hDAT+cocaine -8.17 (no result: D1 allo mod, AP complement, Ec RNAP inh, HEK293 NFkB inh)
CN1CCN(c2c(F)cc3c(=O)c(C(=O)O)cn4c3c2SCC4)CC1	none
O=S(=O)(/C=C/c1ccccc1)Nc1ccc2c(c1)OCO2	none (no result: D1 allo mod, AP complement, HEK293 NFkB inh)
COc1ccc(OC)c(NC(=O)CSc2nnc(CCCO)n2-c2ccccc2)c1	hDAT+cocaine 2.91
NS(=O)(=O)c1cc2c(cc1Cl)NC(C1C[C@H]3C=C[C@@H]1C3)NS2(=O)=O (stereo partly specified)	none (no result: HEK293 NFkB inh)
Cc1ccc(C(C(=O)NC(C)(C)C)N(CC2CCCO2)C(=O)Cn2nnc(-c3ccc(C)o3)n2)cc1 (stereo unspecified)	D1 allo mod -4.2
CCOc1ccc2[nH]c(=O)c(C(c3nnnn3Cc3ccco3)N3CCCC(C)C3)cc2c1 (stereo unspecified)	hDAT+cocaine 2.49
Cn1c(N)c(C(=O)COC(=O)C2(c3cccc(F)c3)CCCC2)c(=O)n(C)c1=O	none
Cc1nc(-c2ccc(Cl)cc2)sc1C1(C)CC(c2cccc([N+](=O)[O-])c2)=NO1 (stereo unspecified)	none (no result: D1 allo mod, AP complement, Ec RNAP inh, HEK293 NFkB inh)
Cc1ccc(-c2nn(-c3ccccc3)cc2C(=O)N2CCOCC2)cc1	D1 allo mod -4.04
O=C(O)c1nn(-c2ccccc2)nc1-c1nn(-c2ccccc2)nc1C(=O)O	none
CC1(CC(=O)N/N=C/c2ccc(OCc3ccc(Cl)cc3Cl)cc2)OCCCO1	hDAT+cocaine 3.4 (no result: D1 allo mod, AP complement, Ec RNAP inh, HEK293 NFkB inh)
Cc1nc(N)sc1-c1csc(Nc2ccc(Cl)cn2)n1	hDAT+cocaine 4.46
CCn1c2ccccc2c2cc(CN3CCN(C(=O)c4ccco4)CC3)ccc21	none
CC(C)C1Cc2c(sc3[nH]c(=S)n(Cc4ccccc4)c(=O)c23)CO1 (stereo unspecified)	none (no result: D1 allo mod, AP complement, Ec RNAP inh, HEK293 NFkB inh)
O=C(Nc1ccc(Cl)cc1)c1ccncc1	none (no result: HEK293 NFkB inh)
COc1ccc(OC)c(NC(=O)CSc2nnnn2-c2ccc3c(c2)OCO3)c1	hDAT+cocaine -3.51
Cc1ccn2cc(C(=O)Nc3ccc4c(c3)OCCO4)nc2c1	D1 allo mod -4.49
O=C(NCc1ccc2c(c1)OCO2)c1ccccn1	none
Oc1cccc(Nc2nc(NCC3CCCO3)c3ccccc3n2)c1 (stereo unspecified)	D1 allo mod -5
Cc1c(-n2cc(C(=O)O)c(=O)c3cc(F)c(N4CCCC4)c(F)c32)c(=O)n(-c2ccccc2)n1C	D1 allo mod 2.69
COC(=O)c1ccc(-n2nnnc2SCc2ccccc2OC)cc1	none
Cc1cc(C)nc(N2CCC(C(=O)NCCc3ccc(F)cc3)CC2)n1	HEK293 NFkB inh 52.1 (no result: hDAT+cocaine)
CCCOC(=O)C1NC(=O)N2C(C(=O)OCCC)C(C)(C)S[C@H]12 (stereo partly specified)	none (no result: D1 allo mod, AP complement, Ec RNAP inh, HEK293 NFkB inh)
O=C(NC1CC2CCC1C2)C1CCN(S(=O)(=O)c2ccc(-c3nn[nH]n3)cc2)CC1 (stereo unspecified)	AP complement 30.9
O/N=C1/CC/C(=N\O)c2nn(-c3ccccc3)nc21	hDAT+cocaine -8 (no result: Ec RNAP inh)
Cc1onc(-c2c(Cl)cccc2Cl)c1C(=O)N1CCc2ccccc21	D1 allo mod -4.8
Cc1ccc(C(=O)O)cc1S(=O)(=O)N1CCSCC1	hDAT+cocaine -9.1
CSc1nsc(/C=C/Nc2ccc(Cl)cc2)c1C#N	hDAT+cocaine 2.6 (no result: D1 allo mod, AP complement, Ec RNAP inh, HEK293 NFkB inh)
CCOC(=O)N1CCN(C(c2cccc(OC)c2)c2sc3nc(C)nn3c2O)CC1 (stereo unspecified)	D1 allo mod -6.79
Cc1c(NC(=O)CSc2nc3ccccc3n2C)c(=O)n(-c2ccccc2)n1C	none
COc1ccc(-c2nnn(CC(=O)N(C3CCCCC3)C(C)C(=O)NC3CCCC3)n2)cc1OC (stereo unspecified)	none
O=S(=O)(NCc1ccc2c(c1)OCO2)c1cnc[nH]1	none
CC(=O)C1=C(C)NC(SCC(N)=O)=C(C#N)C1c1sccc1C (stereo unspecified)	hDAT+cocaine 6.9 (no result: D1 allo mod, AP complement, Ec RNAP inh, HEK293 NFkB inh)
CCOC(=O)C(C)Sc1nc2c(c(=O)[nH]c(=O)n2C)n1CCc1ccccc1 (stereo unspecified)	D1 allo mod 5.6
CCOC(=O)N1CCC(NC(=O)c2cc(C)c3c(C)nn(-c4ccccc4)c3n2)CC1	none (no result: D1 allo mod)
O=C(Cc1ccccc1)NC(Nc1ccccc1)C(Cl)(Cl)Cl (stereo unspecified)	none (no result: D1 allo mod, AP complement, Ec RNAP inh, HEK293 NFkB inh)
CCOC(=O)C=C1CCN(c2ncc(C(F)(F)F)cc2Cl)CC1	none (no result: D1 allo mod, AP complement, Ec RNAP inh, HEK293 NFkB inh)
COc1cc2cc(C(c3nnnn3C3CCCC3)N3CCCCCC3)c(=O)[nH]c2cc1OC (stereo unspecified)	none
CCOC(=O)c1nnn(-c2nonc2N)c1-c1ccccc1	D1 allo mod 9
